Screening data deposited in PubChem BioAssay by Broad Institute.
CAL PDZ FP-1: untagged CAL PDZ binding inhibitors, primary screen, biochemical, fluorescence polarization, HTS; Golgi-associated PDZ and coiled-coil motif-containing protein (Homo sapiens), Q9HD26; purified CAL PDZ, TMR-peptide fluorescence polarization, 1 h; inhibition, % at 24.9 µM; 0.92% of 300,000 active; AID 602252, 2012;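 active = mean inhibition of at least 30% with at least half of replicates also reaching 30%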;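 also: 0% = DMSO neutral control and 100% = excess unlabeled competitor peptide PRC23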
dFosB act: activators of delta FosB homodimer, primary screen, biochemical, fluorescence polarization, TAMRA-CDK5 oligo, single point; activation, % at 25 µM; purified delta FosB; percent of positive-control signal above neutral wells; 0.99% of 340,000 active; Protein FosB (Mus musculus), P13346;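 active = mean activation above about 17%, with every replicate also reaching it, limit read from the data, passing the limit was not always enough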
Target sequence (P13346 whole entry, looked up): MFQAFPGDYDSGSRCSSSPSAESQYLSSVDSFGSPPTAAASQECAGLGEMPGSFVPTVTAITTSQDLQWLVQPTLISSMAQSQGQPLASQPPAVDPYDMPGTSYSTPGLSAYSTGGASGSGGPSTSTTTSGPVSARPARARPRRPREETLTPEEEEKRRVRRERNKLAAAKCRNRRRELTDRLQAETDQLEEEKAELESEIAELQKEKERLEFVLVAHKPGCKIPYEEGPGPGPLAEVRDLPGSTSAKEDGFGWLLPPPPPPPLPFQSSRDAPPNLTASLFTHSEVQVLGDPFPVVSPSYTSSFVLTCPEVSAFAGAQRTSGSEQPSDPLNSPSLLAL
CAL PDZ FP-2: CAL PDZ peptide-binding inhibitors, primary screen, biochemical, fluorescence polarization, Cer-tagged CAL PDZ, HTS; purified CAL PDZ, TMR-peptide fluorescence polarization, 1 h; inhibition, % at 20 µM; Golgi-associated PDZ and coiled-coil motif-containing protein (Homo sapiens), Q9HD26; 0.02% of 330,000 active;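 active = highest replicate inhibition of at least 40%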;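 also: plate controls were DMSO neutral control wells for no effect and unlabeled competitor peptide control wells for full effect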
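Material: tagged CAL PDZ protein CerCALP, purified; buffer or medium: sodium phosphate/NaCl buffer pH 7.4 with TCEP, IgG, Thesit; also added: fluorescent TMR peptide probe; schedule: 1 h incubation at room temperature before polarization reading; technique: fluorescence polarization from S- and P-plane intensities, G-factor corrected; control set: unlabelled peptide and DMSO controls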
SR-BI HDL uptake: inhibitors of SR-BI mediated HDL lipid uptake, primary screen, ldlA[mSR-BI] cells, fluorescence, single point; 0.96% of 320,000 active; ldlA[mSR-BI] CHO cells, DiI-HDL uptake fluorescence, 3 h; inhibition, % at 12.5 µM; AID 488896, 2010;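 active = mean replicate inhibition of at least 70% and a set share of replicates each scoring 70 or more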;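 also: 0% = median of neutral control wells and 100% = median of positive control wells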
SR-BI DiI-HDL act: activators of SR-BI mediated DiI-HDL uptake, primary screen, ldlA[mSR-BI] CHO cells, DiI fluorescence. 3 h; 100 = double the neutral-control signal. activation, % at 12.5 µM. 0.096% of 320,000 active. AID 504775, 2011;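 active = mean replicate activation of at least 60% and every replicate at or above 60%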;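 also: 0% = median plate neutral-control signal and 100% = twice that signal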
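Assay system: LDL receptor-deficient CHO ldlA cells overexpressing murine SR-BI / Medium: BSA-supplemented, HEPES-buffered Ham's F12, pH 7.4 / Probe or stimulus: DiI-labelled HDL at 10 µg/mL final / Timing: compound with DiI-HDL co-incubation, 3 h at 37 °C / Technique: bottom-read cell fluorescence after medium removal, ex 550/em 595 nm / Measure: HDL uptake via cellular fluorescence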
Numbers without * were called inactive. Only some compounds are listed: those with a hit (about 2.8% of all), similar ones and a draw of the others.

COc1ccc(CCNC(=O)CCn2c(=O)c3cccn3c3ccc(F)cc32)c(OC)c1OC was read as CAL PDZ FP-1 117.8*, dFosB act -13.9, CAL PDZ FP-2 -1.1, SR-BI HDL uptake 54.3 and SR-BI DiI-HDL act -54.3.
COc1ccc(S(=O)(=O)N2CC(C(=O)O)Oc3ccc(CC(=O)O)cc32)cc1 (stereo not drawn) was read as CAL PDZ FP-1 37.9*, dFosB act -1.6, CAL PDZ FP-2 0.6, SR-BI HDL uptake -5.2 and SR-BI DiI-HDL act 5.2.
Screening CCOc1ccc(NC(=S)NCc2nc3ccccc3[nH]2)cc1 returned CAL PDZ FP-1 7.1, dFosB act -9.9, CAL PDZ FP-2 -4.0, SR-BI HDL uptake -1.6 and SR-BI DiI-HDL act 1.6.
Screening O=C(Nc1ccc(Cl)c(Cl)c1)N1N=CCC1c1ccccc1 (stereo not drawn) returned CAL PDZ FP-1 -1.4, dFosB act -2.0, SR-BI HDL uptake 5.2 and SR-BI DiI-HDL act -5.2.
OC1(Cc2cc(-c3ccccc3)no2)CCN(CCCc2ccccc2)CC1 was read as CAL PDZ FP-1 -2.6, dFosB act -18.0, SR-BI HDL uptake 7.6 and SR-BI DiI-HDL act -7.6.
O=C(c1ccc(Br)cc1)c1cc([N+](=O)[O-])ccc1N1CCCCC1 was read as CAL PDZ FP-1 -4.2, dFosB act -0.3, CAL PDZ FP-2 -0.2, SR-BI HDL uptake 87.8* and SR-BI DiI-HDL act -87.8.
For Cc1c(C(=O)Nc2ccccc2)sc2nc(-c3ccccc3)cn12 the results were CAL PDZ FP-1 -1.6, dFosB act -13.4, CAL PDZ FP-2 -6.5, SR-BI HDL uptake 76.6* and SR-BI DiI-HDL act -76.6.
Screening CC(=O)c1cccc(NC(=O)COC(=O)c2cccc(N3C(=O)c4ccccc4C3=O)c2)c1 returned CAL PDZ FP-1 -2.0, dFosB act 0.5, CAL PDZ FP-2 -2.9, SR-BI HDL uptake 15.7 and SR-BI DiI-HDL act -15.7.
For COc1ccc(C(C)(C)C)cc1NC(=O)COC(=O)c1cnc(C)cn1 the results were CAL PDZ FP-1 2.9, dFosB act 7.0, CAL PDZ FP-2 -0.9, SR-BI HDL uptake 6.2 and SR-BI DiI-HDL act -6.2.
For COc1cc(OC)cc(C(=O)Nc2ccc3nc4n(c(=O)c3c2)CCCC4)c1 the results were CAL PDZ FP-1 -0.1, dFosB act -19.3, CAL PDZ FP-2 0.1, SR-BI HDL uptake 51.5 and SR-BI DiI-HDL act -51.5.
`NC(=S)N/N=C/c1ccc(-c2ccc(SC(F)F)cc2)o1` gave CAL PDZ FP-1 -3.5, dFosB act -8.8, CAL PDZ FP-2 -0.6, SR-BI HDL uptake 74.3* and SR-BI DiI-HDL act -74.3.
`CCN(CC(=O)NCc1ccncc1)S(=O)(=O)c1ccc(OC)cc1` gave CAL PDZ FP-1 10.7, dFosB act -2.3, CAL PDZ FP-2 0.6, SR-BI HDL uptake 1.5 and SR-BI DiI-HDL act -1.5.
For CCOC(=O)c1c(C)[nH]c(C)c1C(=O)COC(=O)C1CC(=O)N(CCc2ccccc2)C1 (stereo not drawn) the results were CAL PDZ FP-1 35.8*, dFosB act 1.2, CAL PDZ FP-2 0.3, SR-BI HDL uptake 14.5 and SR-BI DiI-HDL act -14.5.
Screening COc1ccc(NC(=O)CCS(=O)(=O)c2ccc(Cl)cc2)cc1 returned CAL PDZ FP-1 -2.7, dFosB act -3.0, CAL PDZ FP-2 -4.5, SR-BI HDL uptake 20.4 and SR-BI DiI-HDL act -20.4.
`CC1CCCN(C(=O)COC(=O)c2cc(-c3cccs3)nn2-c2ccccc2)C1` (stereo not drawn) gave CAL PDZ FP-1 -2.2, dFosB act -7.0, CAL PDZ FP-2 -3.4, SR-BI HDL uptake 16.7 and SR-BI DiI-HDL act -16.7.
`O=C(N/N=C/c1ccc(O)c2ncccc12)c1cccc(Br)c1` gave dFosB act -1.8, CAL PDZ FP-2 -0.5, SR-BI HDL uptake 71.9* and SR-BI DiI-HDL act -71.9.
Screening CCCCCC(=O)Nc1nc(C)c(-c2csc(Nc3ccc(Cl)cc3)n2)s1 returned CAL PDZ FP-1 6.5, dFosB act -7.2, CAL PDZ FP-2 -0.2, SR-BI HDL uptake 96.4* and SR-BI DiI-HDL act -96.4.
For Cc1ccc2[nH]c3c(=O)n(CC(=O)N4CC(C)CC(C)C4)ncc3c2c1 (stereo not drawn) the results were CAL PDZ FP-1 -12.4, dFosB act 6.6, CAL PDZ FP-2 -2.9, SR-BI HDL uptake -32.4 and SR-BI DiI-HDL act 32.4.
For Cc1cccc(C(=O)OCC(=O)Nc2c(C)n(C)n(-c3ccccc3)c2=O)c1 the results were CAL PDZ FP-1 -3.5, dFosB act -6.6, CAL PDZ FP-2 0.5, SR-BI HDL uptake -23.4 and SR-BI DiI-HDL act 23.4.
`COc1ccc(C2c3ccc(O)cc3Oc3ncn(Cc4ccco4)c(=N)c32)cc1OC` (stereo not drawn) gave CAL PDZ FP-1 -1.6, dFosB act 2.2, CAL PDZ FP-2 -0.5, SR-BI HDL uptake -20.4 and SR-BI DiI-HDL act 20.4.
`NS(=O)(=O)c1ccc(NC(=O)Cc2cccs2)cc1` gave dFosB act -0.6, CAL PDZ FP-2 0.6, SR-BI HDL uptake -5.5 and SR-BI DiI-HDL act 5.5.
CC(NC(=O)/C(=C/c1cccc([N+](=O)[O-])c1)NC(=O)c1ccco1)C(=O)O (stereo not drawn) was read as CAL PDZ FP-1 0.0, dFosB act -1.8, CAL PDZ FP-2 -1.6, SR-BI HDL uptake -18.4 and SR-BI DiI-HDL act 18.4.
Screening N#CC(c1cccc(Cl)c1)c1ccc2c(C(F)(F)F)cc(C(F)(F)F)nc2n1 (stereo not drawn) returned CAL PDZ FP-1 -3.3, dFosB act 5.8, CAL PDZ FP-2 1.1, SR-BI HDL uptake 117.3* and SR-BI DiI-HDL act -117.3.
For O=C1C(=O)c2ccc(-c3ccccc3)cc2-c2ccccc21 the results were dFosB act 0.4, CAL PDZ FP-2 0.0, SR-BI HDL uptake 92.5* and SR-BI DiI-HDL act -92.5.
For COc1cc(-c2cc(-c3ccc(O)cc3)nc(N)c2C#N)ccc1O the results were CAL PDZ FP-1 -16.0, dFosB act -2.0, CAL PDZ FP-2 -7.5, SR-BI HDL uptake 84.5* and SR-BI DiI-HDL act -84.5.
For CCCN1CCN(CCCNC(=S)Nc2ccc3nc(N4CCN(CC)CC4)cc(C)c3c2)CC1 the results were CAL PDZ FP-1 7.8, dFosB act 8.1 and CAL PDZ FP-2 0.6.
For CCOC(=O)C1(CCOc2ccccc2)CCN(Cc2nccn2CC)CC1 the results were CAL PDZ FP-1 32.5*, dFosB act -3.3, CAL PDZ FP-2 -0.5, SR-BI HDL uptake 4.6 and SR-BI DiI-HDL act -4.6.
`O=C(N/N=C/c1cc(Cl)ccc1O)c1ccc(Br)cc1` gave CAL PDZ FP-1 -5.7, dFosB act 3.9, CAL PDZ FP-2 -0.4, SR-BI HDL uptake 134.9* and SR-BI DiI-HDL act -134.8.
For Cc1nc(NCCc2ccccc2F)c(C#N)c(C)c1[N+](=O)[O-] the results were CAL PDZ FP-1 -1.2, dFosB act 4.2, CAL PDZ FP-2 0.2, SR-BI HDL uptake 74.4* and SR-BI DiI-HDL act -74.4.
